Results: ChEMBL document CHEMBL4689842, “EUbOPEN Chemogenomics Library wave 1” (2021)

Tested on: U2OS
Assay: Multiplex assay against U2OS
Type: toxicity, cell-based
Details: human
How it was run: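 Phenotypes for tubulin, mitochondrial mass and membrane permeability are expressed as per cents of healthy-nucleus cells. Cells were stained live at seeding with Hoechst33342, BioTracker Green Microtubule Cytoskeleton Dye, MitoTracker Red and Annexin V Alexa Fluor 680, then imaged after compound addition on a CQ1 microscope at 37°C and 5% CO2. Machine-learning gating in CellPathfinder separated Hoechst high-intensity objects from normal cells, divided normal cells by nuclear state (healthy, pyknosed, fragmented) and divided pyknosed cells into mitotic or apoptotic.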

[1] = 12 h, 1 µM, compound concentration 1 uM, replicate 1
[2] = 12 h, 1 µM, compound concentration 1 uM, replicate 2
[3] = 12 h, 10 µM, compound concentration 10 uM, replicate 1
[4] = 12 h, 10 µM, compound concentration 10 uM, replicate 2
[5] = 24 h, 1 µM, compound concentration 1 uM, replicate 1
[6] = 24 h, 1 µM, compound concentration 1 uM, replicate 2
[7] = 24 h, 10 µM, compound concentration 10 uM, replicate 1
[8] = 24 h, 10 µM, compound concentration 10 uM, replicate 2
[9] = 48 h, 1 µM, compound concentration 1 uM, replicate 1
[10] = 48 h, 1 µM, compound concentration 1 uM, replicate 2
[11] = 48 h, 10 µM, compound concentration 10 uM, replicate 1
[12] = 48 h, 10 µM, compound concentration 10 uM, replicate 2

In the case of `CC(C)[C@H](CO)Nc1nc(Nc2cccc(Cl)c2)c2ncn(C(C)C)c2n1` [PURVALANOLA], the “Population Apoptotic (%)” value [1] is reported as 58%, the “Population Fragmented Nuclei (%)” value [1] is reported as 13% and the “Population Healthy Nuclei (%)” value [1] is reported as 76%. The “Population Hoechst High Intensity Objects (%)” value [1] was 12%, the “Population Membrane Permeable-Phenotype (%)” value [1] was 1% and the “Population Mitochondria Different-Phenotype (%)” value [1] was 15%. The “Population Mitotic Cells (%)” value [1] was 41%, the “Population Normal (%)” value [1] was 87% and the “Population Pyknosed Nuclei (%)” value [1] was 10%. The “Population Tubulin-Different-Phenotype (%)” value [1] was 12%, the “Total Cell Count” value [1] was 212 and the “Population Apoptotic (%)” value [2] was 50%. The “Population Fragmented Nuclei (%)” value [2] was 8%, the “Population Healthy Nuclei (%)” value [2] was 88% and the “Population Hoechst High Intensity Objects (%)” value [2] was 10%. The “Population Membrane Permeable-Phenotype (%)” value [2] was 7%, the “Population Mitochondria Different-Phenotype (%)” value [2] was 21% and the “Population Mitotic Cells (%)” value [2] was 50%. The “Population Normal (%)” value [2] was 89%, the “Population Pyknosed Nuclei (%)” value [2] was 3% and the “Population Tubulin-Different-Phenotype (%)” value [2] was 15%. The “Total Cell Count” value [2] was 111, the “Population Apoptotic (%)” value [3] was 68% and the “Population Fragmented Nuclei (%)” value [3] was 23%. The “Population Healthy Nuclei (%)” value [3] was 55%, the “Population Hoechst High Intensity Objects (%)” value [3] was 13% and the “Population Membrane Permeable-Phenotype (%)” value [3] was 39%. For the same compound, the “Population Mitochondria Different-Phenotype (%)” value [3] was 96%, the “Population Mitotic Cells (%)” value [3] was 32% and the “Population Normal (%)” value [3] was 86%. The “Population Pyknosed Nuclei (%)” value [3] was 21%, the “Population Tubulin-Different-Phenotype (%)” value [3] was 100% and the “Total Cell Count” value [3] was 129. For the same compound, the “Population Apoptotic (%)” value [4] was 83%, the “Population Fragmented Nuclei (%)” value [4] was 13% and the “Population Healthy Nuclei (%)” value [4] was 79%. For the same compound, the “Population Hoechst High Intensity Objects (%)” value [4] was 7%, the “Population Membrane Permeable-Phenotype (%)” value [4] was 23% and the “Population Mitochondria Different-Phenotype (%)” value [4] was 95%. For the same compound, the “Population Mitotic Cells (%)” value [4] was 16%, the “Population Normal (%)” value [4] was 92% and the “Population Pyknosed Nuclei (%)” value [4] was 6%. For the same compound, the “Population Tubulin-Different-Phenotype (%)” value [4] was 98%, the “Total Cell Count” value [4] was 66 and the “Population Apoptotic (%)” value [5] was 36%. For the same compound, the “Population Fragmented Nuclei (%)” value [5] was 10%, the “Population Healthy Nuclei (%)” value [5] was 80% and the “Population Hoechst High Intensity Objects (%)” value [5] was 5%. The “Population Membrane Permeable-Phenotype (%)” value [5] was 3%, the “Population Mitochondria Different-Phenotype (%)” value [5] was 7% and the “Population Mitotic Cells (%)” value [5] was 63%. For the same compound, the “Population Normal (%)” value [5] was 94%, the “Population Tubulin-Different-Phenotype (%)” value [5] was 6% and the “Total Cell Count” value [5] was 221. For the same compound, the “Population Apoptotic (%)” value [6] was 60%, the “Population Fragmented Nuclei (%)” value [6] was 8% and the “Population Healthy Nuclei (%)” value [6] was 83%. For the same compound, the “Population Hoechst High Intensity Objects (%)” value [6] was 6%, the “Population Membrane Permeable-Phenotype (%)” value [6] was 5% and the “Population Mitochondria Different-Phenotype (%)” value [6] was 23%. For the same compound, the “Population Mitotic Cells (%)” value [6] was 40%, the “Population Normal (%)” value [6] was 93% and the “Population Pyknosed Nuclei (%)” value [6] was 8%. The “Population Tubulin-Different-Phenotype (%)” value [6] was 9%, the “Total Cell Count” value [6] was 157 and the “Population Apoptotic (%)” value [7] was 67%. For the same compound, the “Population Fragmented Nuclei (%)” value [7] was 27%, the “Population Healthy Nuclei (%)” value [7] was 48% and the “Population Hoechst High Intensity Objects (%)” value [7] was 16%. The “Population Membrane Permeable-Phenotype (%)” value [7] was 55%, the “Population Mitochondria Different-Phenotype (%)” value [7] was 100% and the “Population Mitotic Cells (%)” value [7] was 32%. For the same compound, the “Population Normal (%)” value [7] was 83%, the “Population Pyknosed Nuclei (%)” value [7] was 24% and the “Population Tubulin-Different-Phenotype (%)” value [7] was 100%. The “Total Cell Count” value [7] was 133, the “Population Apoptotic (%)” value [8] was 80% and the “Population Fragmented Nuclei (%)” value [8] was 16%. For the same compound, the “Population Healthy Nuclei (%)” value [8] was 65%, the “Population Hoechst High Intensity Objects (%)” value [8] was 8% and the “Population Membrane Permeable-Phenotype (%)” value [8] was 50%. For the same compound, the “Population Mitotic Cells (%)” value [8] was 20%, the “Population Normal (%)” value [8] was 91% and the “Population Pyknosed Nuclei (%)” value [8] was 17%. For the same compound, the “Total Cell Count” value [8] was 66, the “Population Fragmented Nuclei (%)” value [9] was 12% and the “Population Healthy Nuclei (%)” value [9] was 82%. The “Population Hoechst High Intensity Objects (%)” value [9] was 4%, the “Population Membrane Permeable-Phenotype (%)” value [9] was 4% and the “Population Mitochondria Different-Phenotype (%)” value [9] was 14%. The “Population Normal (%)” value [9] was 95%, the “Population Pyknosed Nuclei (%)” value [9] was 5% and the “Population Tubulin-Different-Phenotype (%)” value [9] was 7%. For the same compound, the “Total Cell Count” value [9] was 219, the “Population Apoptotic (%)” value [10] was 60% and the “Population Fragmented Nuclei (%)” value [10] was 4%. For the same compound, the “Population Healthy Nuclei (%)” value [10] was 84%, the “Population Hoechst High Intensity Objects (%)” value [10] was 5% and the “Population Membrane Permeable-Phenotype (%)” value [10] was 6%. For the same compound, the “Population Mitochondria Different-Phenotype (%)” value [10] was 25%, the “Population Mitotic Cells (%)” value [10] was 40% and the “Population Normal (%)” value [10] was 94%. For the same compound, the “Population Pyknosed Nuclei (%)” value [10] was 11%, the “Population Tubulin-Different-Phenotype (%)” value [10] was 10% and the “Total Cell Count” value [10] was 168. The “Population Apoptotic (%)” value [11] was 77%, the “Population Fragmented Nuclei (%)” value [11] was 33% and the “Population Healthy Nuclei (%)” value [11] was 17%. The “Population Hoechst High Intensity Objects (%)” value [11] was 23%, the “Population Membrane Permeable-Phenotype (%)” value [11] was 64% and the “Population Mitochondria Different-Phenotype (%)” value [11] was 94%. The “Population Mitotic Cells (%)” value [11] was 22%, the “Population Normal (%)” value [11] was 76% and the “Population Pyknosed Nuclei (%)” value [11] was 49%. For the same compound, the “Population Tubulin-Different-Phenotype (%)” value [11] was 100%, the “Total Cell Count” value [11] was 189 and the “Population Apoptotic (%)” value [12] was 100%. For the same compound, the “Population Fragmented Nuclei (%)” value [12] was 16%, the “Population Healthy Nuclei (%)” value [12] was 62% and the “Population Hoechst High Intensity Objects (%)” value [12] was 18%. The “Population Membrane Permeable-Phenotype (%)” value [12] was 58%, the “Population Mitochondria Different-Phenotype (%)” value [12] was 87% and the “Population Mitotic Cells (%)” value [12] was 0%. For the same compound, the “Population Normal (%)” value [12] was 81%, the “Population Pyknosed Nuclei (%)” value [12] was 20% and the “Population Tubulin-Different-Phenotype (%)” value [12] was 93%. For the same compound, the “Total Cell Count” value [12] was 94.
